Measurements published in ChEMBL document CHEMBL2375286, “Design and synthesis of a series of α-benzyl phenylpropanoic acid-type peroxisome proliferator-activated receptor (PPAR) gamma partial agonists with improved aqueous solubility” (Bioorg Med Chem, 2013).
Converted amounts (≈) assume the structure as drawn. The source made the active and inactive calls. The rule behind the calls is not given here.

Experiments:
[1] = molecular target: T1, Peroxisome proliferator-activated receptor gamma (Homo sapiens) (UniProt P37231); assay: Agonist activity at human PPAR-gamma1 LBD (176 to 477) transfected in african green monkey CV1 cells after 40 hrs by beta galactosidase-based luciferase reporter gene assay relative to rosiglitazone; assay type: cell-based; conditions: CV-1
T1 sequence (whole entry): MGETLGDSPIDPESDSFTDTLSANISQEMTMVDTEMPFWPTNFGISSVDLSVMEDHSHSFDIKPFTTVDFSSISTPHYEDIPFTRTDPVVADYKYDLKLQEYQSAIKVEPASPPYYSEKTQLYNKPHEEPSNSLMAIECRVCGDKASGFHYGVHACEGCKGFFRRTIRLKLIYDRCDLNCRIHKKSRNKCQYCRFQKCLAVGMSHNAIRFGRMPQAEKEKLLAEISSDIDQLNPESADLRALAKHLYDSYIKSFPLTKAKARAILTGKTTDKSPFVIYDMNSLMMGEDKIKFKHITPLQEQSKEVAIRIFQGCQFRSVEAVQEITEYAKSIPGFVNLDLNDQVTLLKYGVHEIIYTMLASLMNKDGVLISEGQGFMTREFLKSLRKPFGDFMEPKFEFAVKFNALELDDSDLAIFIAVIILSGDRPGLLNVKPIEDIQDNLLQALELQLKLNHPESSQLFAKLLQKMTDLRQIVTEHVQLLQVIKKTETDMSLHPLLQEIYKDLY
Method in brief: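 GAL4-PPAR chimera transactivation in CV-1 cells (0.5×10^5/well, 24 h), lipofected 5 h with 30 ng receptor plasmid, 250 ng MH100x4-tk-luc reporter, 350 ng pCMX-βGAL normalisation plasmid, 120 ng pGEM4 carrier. Compounds for 40 h. Luciferase and βGAL read from lysates. Activity scaled between 0.1% DMSO (minimum) and 10^-5 M rosiglitazone maleate (maximum). EC50 = concentration giving 50% maximal reporter activity.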

[2] = molecular target: T2, Peroxisome proliferator-activated receptor gamma (Homo sapiens, UniProt P37231); assay: Agonist activity at human PPAR-gamma1 LBD (176 to 477) transfected in african green monkey CV1 cells after 40 hrs by beta galactosidase-based luciferase reporter gene assay; assay type: cell-based, CV-1
T2 sequence (P37231 whole entry): T1 sequence (whole entry)
Method in brief: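 CV-1 cells seeded at 0.5×10^5 per well, cultured 24 h, then lipofected for 5 h. Transfection mix: 30 ng GAL4-PPAR chimeric receptor plasmid, 250 ng MH100x4-tk-luc reporter, 350 ng pCMX-βGAL for normalization, 120 ng pGEM4 carrier. Compounds added for 40 h, then luciferase and βGAL read in lysates. Activity scaled between 0.1% DMSO (minimum) and 10^-5 M rosiglitazone maleate (maximum). EC50 is the concentration giving 50% of maximal reporter activity.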

[3] = Thermodynamic solubility of the compound in phosphate buffer at pH 7.2 to 7.4 after 48 hrs by UV-HPLC analysis; assay type: physicochemical; conditions: read-out: Therm_solubility
Method in brief: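 About 1 mg of compound ground and suspended in 1.0 mL phosphate buffer (pH 7.2–7.4), then shaken 48 h at 25 °C. Suspension filtered (0.45 μm), filtrate diluted in CH3CN and analysed by HPLC with UV detection at 254 nm. Concentration taken from a calibration curve and corrected for dilution.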

[4] = molecular target: T3, Peroxisome proliferator-activated receptor gamma (Mus musculus) (UniProt P37238); assay: Agonist activity at PPAR-gamma in mouse 3T3-L1 cells assessed as adipocyte differentiation after 6 days by Oil Red O staining; assay type: cell-based
T3 sequence (whole entry): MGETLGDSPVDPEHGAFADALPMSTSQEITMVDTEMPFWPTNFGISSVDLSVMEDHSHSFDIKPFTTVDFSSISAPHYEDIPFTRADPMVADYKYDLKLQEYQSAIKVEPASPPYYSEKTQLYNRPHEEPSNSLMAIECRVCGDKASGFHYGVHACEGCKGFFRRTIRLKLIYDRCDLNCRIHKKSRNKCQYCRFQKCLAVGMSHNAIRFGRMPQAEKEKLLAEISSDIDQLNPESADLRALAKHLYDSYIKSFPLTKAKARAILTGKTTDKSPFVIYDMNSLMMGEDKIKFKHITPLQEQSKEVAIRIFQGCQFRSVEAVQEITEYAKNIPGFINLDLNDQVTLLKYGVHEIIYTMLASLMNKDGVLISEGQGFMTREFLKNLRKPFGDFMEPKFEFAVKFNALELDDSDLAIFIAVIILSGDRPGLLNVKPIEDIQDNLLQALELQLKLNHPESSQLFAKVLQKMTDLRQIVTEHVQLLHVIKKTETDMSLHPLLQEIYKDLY
Method in brief: (§1)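 3T3-L1 cells grown in DMEM with 10% FBS. At confluence, differentiation started with 1 μM dexamethasone, 0.5 mM IBMX and 5 μg/mL insulin for 2 days. Ligands then added at 1–1000 nM. After 6 days cells stained with Oil Red O and adipogenesis read as absorbance at OD550. Error bars are SD.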

[5] = molecular target: T3, Peroxisome proliferator-activated receptor gamma (Mus musculus); assay: Agonist activity at PPAR-gamma in mouse 3T3-L1 cells assessed as induction of triglyceride accumulation at 1 to 1000 nM after 6 days by Oil Red O staining; assay type: cell-based; method in brief: as §1
[6] = molecular target: T3, Peroxisome proliferator-activated receptor gamma (Mus musculus); assay: Agonist activity at PPAR-gamma in mouse 3T3-L1 cells assessed as adipocyte differentiation at 1 to 1000 nM after 6 days by Oil Red O staining; assay type: cell-based; method in brief: as §1
OCUM-2MD3 [7] = assay: Induction of apoptosis in human OCUM-2MD3 cells after 72 hrs by Hoechst 33342/propidium iodide staining-based fluorescence microscopy; assay type: functional, cell-based
Method in brief: (§2)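 OCUM-2MD3 cells grown in DMEM/F12 (1:1); OUMS-24 normal fibroblasts grown in DMEM; both media with 10% FBS, 100 μg/mL kanamycin and 0.5 μg/mL Fungizone. Cells plated, incubated 24 h, then treated with compound at 1–100 μM for 72 h. Stained with 1 μg/mL Hoechst 33342 plus 5 μg/mL propidium iodide for 20 min in the dark and examined by fluorescence microscopy. Cells with fragmented or shrunken nuclei counted as apoptotic; result given as % increase over DMSO control.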

[8] = molecular target: T3, Peroxisome proliferator-activated receptor gamma (Mus musculus); assay: Partial agonist activity at PPAR-gamma in mouse 3T3-L1 cells assessed as adipocyte differentiation at […] after 6 days by Oil Red O staining; assay type: cell-based; method in brief: as §1
OCUM-2MD3 [9] = assay: Induction of apoptosis in human OCUM-2MD3 cells at 10 to 100 uM after 72 hrs by Hoechst 33342/propidium iodide staining-based fluorescence microscopy; assay type: functional, cell-based; method in brief: as §2
[10] = Induction of apoptosis in human OUMS-24 cells at 100 uM after 72 hrs by Hoechst 33342/propidium iodide staining-based fluorescence microscopy; assay type: cell-based; conditions: oums-24, 72 h; method in brief: as §2
[11] = Induction of apoptosis in human OUMS-24 cells after 72 hrs by Hoechst 33342/propidium iodide staining-based fluorescence microscopy; assay type: cell-based; conditions: oums-24, 72 h; method in brief: as §2

Efficacy [1] [%]	EC50 [2] [nM]	solubility thermodynamic at 48 h [3] [µg/mL]	SMILES	also measured
113	186	17 (≈ 33.4 µM)	CCCOc1ccc(C[C@@H](Cc2ccccc2)C(=O)O)cc1CNC(=O)c1ccc(-c2ccccn2)cc1	
72.7	73.8	< 1	CCCOc1ccc(C[C@@H](Cc2ccccc2)C(=O)O)cc1CNC(=O)c1ccc(-c2ccccc2C)cc1	
58.2	714	32.2 (≈ 63.2 µM)	CCCOc1ccc(C[C@@H](Cc2ccccc2)C(=O)O)cc1CNC(=O)c1ccc(-c2cnccn2)cc1	
104	103	< 1	CCCOc1ccc(C[C@@H](Cc2ccccc2)C(=O)O)cc1CNC(=O)c1ccc(-c2ccc(F)cc2)cc1	
95	49.5	< 1	CCCOc1ccc(C[C@@H](Cc2ccccc2)C(=O)O)cc1CNC(=O)c1ccc(-c2ccccc2F)cc1	
95.7	85.9	< 1	CCCOc1ccc(C[C@@H](Cc2ccccc2)C(=O)O)cc1CNC(=O)c1ccc(-c2ccccc2)cc1	
			CCCOc1ccc(C[C@H](CC)C(=O)O)cc1CNC(=O)c1ccc(C23CC4CC(CC(C4)C2)C3)cc1	Activity [4]: Dose-dependent effect; Activity [5]: Active; Activity [6]: Active
65	34.6	301 (≈ 591 µM)	CCCOc1ccc(C[C@@H](Cc2ccccc2)C(=O)O)cc1CNC(=O)c1ccc(-c2ncccn2)cc1	Activity (OCUM-2MD3 [7]): Dose-dependent effect; Activity [8]: Active; Activity [5]: Active; Activity [6]: Active
		< 1	CCCOc1ccc(C[C@H](Cc2ccccc2)C(=O)O)cc1CNC(=O)c1ccc(C23CC4CC(CC(C4)C2)C3)cc1	Activity (OCUM-2MD3 [7]): Dose-dependent effect; Activity (OCUM-2MD3 [9]): Active; Activity [10]: Toxic
76	65.2	< 1	CCCOc1ccc(C[C@@H](Cc2ccccc2)C(=O)O)cc1CNC(=O)c1ccc(-c2cccs2)cc1	
82.7	3100	190 (≈ 373 µM)	CCCOc1ccc(C[C@@H](Cc2ccccc2)C(=O)O)cc1CNC(=O)c1ccc(-c2cncnc2)cc1	
108	1690	34.1 (≈ 67 µM)	CCCOc1ccc(C[C@@H](Cc2ccccc2)C(=O)O)cc1CNC(=O)c1ccc(-c2ccncc2)cc1	
99.7	28.7	< 1	CCCOc1ccc(C[C@@H](Cc2ccccc2)C(=O)O)cc1CNC(=O)c1ccc(-c2cccc(F)c2)cc1	
100	844	69.5 (≈ 137 µM)	CCCOc1ccc(C[C@@H](Cc2ccccc2)C(=O)O)cc1CNC(=O)c1ccc(-c2cccnc2)cc1	
			CCc1ccc(CCOc2ccc(CC3SC(=O)NC3=O)cc2)nc1 (centres undefined) [PIOGLITAZONE]	Activity (OCUM-2MD3 [7]): Dose-dependent effect; Activity [11]: Non-toxic
